Compounds with a hit are over-represented: about 2.3% of the library has one in this group of screens.
TAAR1 antagonist: human TAAR1 antagonism. CHO RD-HGA16 TAAR1, Fluo-8 calcium fluorescence, antagonist. inhibition, % at 3 µM. actives 1.5% (n = 360,000);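 active means inhibition above a per-plate cutoff, the mean inhibition of test compounds on that plate plus 3 SD, cut at about 49% in these data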;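 further: 0% = DMSO plus EC80 beta-PEA response and 100% = DMSO alone without agonist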
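System: RD-HGA16 CHO cells with stable hTAAR1 and Gα16 | Probe or stimulus: EC80 β-phenethylamine stimulus | Dosing: 3 µM, single point | Times: Dye loading 75 min at 37 °C, then 30 min room temperature | Measured by: Fluo-8 calcium-sensitive fluorescence | Read-out basis: % inhibition of agonist calcium response | Replicates: n of 1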
V1R ag counter: activates human V1a receptor in oxytocin agonist counter-screen; P37288; CHO-V1R cells, Fluo-8 calcium fluorescence, agonist mode; 0% DMSO, 100% 3 nM vasopressin; activation, % at 3 µM; actives 0.25% (n = 320,000); AID 2797;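 active means activation above the mean activation of all tested compounds plus 3 SD, per screening run, cut at about 20% in these data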;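 further: signal is peak over basal fluorescence ratio across a 100 second FLIPR read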
OXTR ag: human OXTR agonism; actives 0.32% (n = 320,000); AID 2435; activation, % at 3 µM; CHO-OTR cells, Fluo-8 calcium fluorescence; normalized: DMSO 0%, oxytocin 100%;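 active means activation above the mean of all tested compounds plus 3 SD, cutoff set per screening run, cut at about 20% in these data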;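 further: peak over basal fluorescence ratio from a 100 s FLIPR kinetic read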
Target sequence (P30559 whole entry, looked up): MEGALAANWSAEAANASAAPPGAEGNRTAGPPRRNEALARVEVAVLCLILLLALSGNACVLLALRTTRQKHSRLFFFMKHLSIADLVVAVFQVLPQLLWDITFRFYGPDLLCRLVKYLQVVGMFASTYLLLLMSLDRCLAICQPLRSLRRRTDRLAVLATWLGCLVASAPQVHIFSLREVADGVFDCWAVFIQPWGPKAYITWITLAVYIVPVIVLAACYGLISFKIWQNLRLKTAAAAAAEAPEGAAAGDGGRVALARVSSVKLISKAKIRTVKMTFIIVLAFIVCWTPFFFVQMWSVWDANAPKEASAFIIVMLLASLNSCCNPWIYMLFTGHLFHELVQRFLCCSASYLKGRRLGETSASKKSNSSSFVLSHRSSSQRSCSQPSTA
TAAR1 agonist: agonists of human TAAR1 | actives 0.99% (n = 360,000) | AID 624467 | Q96RJ0 | CHO RD-HGA16 TAAR1, Fluo-8 calcium fluorescence; vehicle wells 0%, saturating PEA agonist 100% | activation, % at 3 µM;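 active means activation above the mean activation of all test compounds in the run plus 3 SD, cut at about 38% in these data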
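System: CHO-derived RD-HGA16 cells with stable Gα16 and human TAAR1. Times: 17-24 h plating, Fluo-8 75 min 37 °C, 30 min RT. Measured by: calcium-sensitive Fluo-8 signal, excitation 470-495, emission 515-575 nm. Read-out basis: % activation relative to PEA EC100 response. Control set: DMSO and PEA EC100. Repeats: no replicates (n 1).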
OXTR potentiate: potentiators of human oxytocin receptor; CHO-OTR cells, Fluo-8 calcium fluorescence, potentiator mode; 0% = oxytocin EC15, 100% = EC100; P30559; activation, % at 3 µM; actives 0.061% (n = 320,000);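 active means activation above that plate's cutoff, the mean activation of tested compounds plus 3 SD, cut at about 6.6% in these data, passing the limit was not always enough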;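 further: 100% uses oxytocin at 75 nM as the full agonist control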
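Replication – single well per compound, singlicate · Assay system – CHO cell line stably expressing human OTR · Timing – 6 min pre-incubation, 100 s read · Measure – normalized max/min fluorescence ratio, % activation · Doses – 3.0 µM, one dose · Detection – Fluo-8 calcium dye fluorescence · Probe or stimulus – oxytocin near EC15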
TAAR1 ag conf: human TAAR1 agonism, confirmed; shares compounds with TAAR1 agonist; activation, % at 3 µM; CHO RD-HGA16 TAAR1, Fluo-8 calcium fluorescence; scaled: DMSO 0%, maximal phenethylamine 100%; AID 651783; actives 82% (n = 2,400);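 active means activation above a cutoff set at the run's mean compound activation plus 3 SD, cut at about 39% in these data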
Ga16 nonsel ag: counter-screen for TAAR1 agonists: nonselective agonists in parental cells. shares compounds with TAAR1 agonist. CHO-Ga16 parental, Fluo-8 calcium fluorescence; normalized to maximal ATP response, DMSO zero. activation, % at 3 µM. actives 50% (n = 2,400). AID 651787;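 active means activation above the run cutoff, the mean activation over all tested wells plus 3 SD, cut at about 12% in these data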;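 further: 0% = DMSO wells and 100% = maximal ATP response on the peak over basal ratio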
TAAR1 desensitize: counter-screen for human TAAR1 agonists: agonists that desensitize TAAR1; shares compounds with TAAR1 agonist; CHO RD-HGA16 hTAAR1, Fluo-8 calcium, beta-PEA response inhibition; inhibition, % at 3 µM; actives 46% (n = 2,400);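 active means inhibition above the run cutoff, the mean inhibition of all test compounds plus 3 SD, cut at about 49% in these data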;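 further: beta-PEA stimulus applied at its EC80; loss of beta-PEA calcium signal after compound pretreatment read as receptor desensitization; 0% = DMSO with beta-PEA at EC80 and 100% = DMSO alone without agonist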
Ga16 nonsel ant: counter-screen for TAAR1 agonists: nonselective Ga16 antagonists; CHO-Ga16 ATP-induced calcium, Fluo-8 fluorescence; shares compounds with TAAR1 agonist; inhibition, % at 3 µM; actives 39% (n = 2,400);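 active means inhibition above the plate's mean compound inhibition plus 3 SD, computed per plate, cut at about 22% in these data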;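 further: 0% = EC80 ATP with DMSO and 100% = DMSO wells without ATP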
* = called active by the depositor; x = no result shown; + = active, no number.

SMILES	TAAR1 antagonist	V1R ag counter	OXTR ag	TAAR1 agonist	OXTR potentiate	TAAR1 ag conf	Ga16 nonsel ag	TAAR1 desensitize	Ga16 nonsel ant
O=C(C1CCCN(S(=O)(=O)c2cccc3nsnc23)C1)N1CCc2ccccc2C1 (stereo not given)	3	5	5	47*	-17	54*	10	43	23*
O=C(NC(=S)NNC(=O)c1cccs1)c1ccccc1	28	2	1	37	-8	x	x	x	x
CCN(CC)C1=CC2=CC(=C(C#N)C#N)CCC2CC1 (stereo not given)	109*	750*	807*	1000*	-21	+	+	106*	103*
CCn1c(SCC(=O)NC2CCCCC2C)nnc1-c1ccc(OC)cc1 (stereo not given)	-4	1	-1	13	5	x	x	x	x
CC(C)[C@H](NC(=O)c1ccc(Cl)cc1Cl)C(=O)N1CCC[C@H]1C(=O)NCCc1ccccc1Cl	76*	x	x	50*	x	73*	5	92*	5
Cc1cc(NC2CCCCC2)nc(NCc2ccccc2)n1	19	15	14	67*	-17	76*	52*	59*	39*
O=C(CSc1ccccn1)Nc1cccc(S(=O)(=O)N2CCCC2)c1	9	4	4	2	-4	x	x	x	x
CC/C=C\C/C=C\C/C=C\CCCCCCCC(=O)O	-14	0	1	4	-1	x	x	x	x
CCN(c1ccccc1)S(=O)(=O)c1ccc(C(=O)N(CCCN(C)C)c2nc3c(C)cccc3s2)cc1	29	2	4	43*	-9	33	16*	37	32*
CC(NC(=O)c1ccc(Br)o1)C1CC2CCC1C2 (stereo not given)	-26	-1	-2	6	-2	x	x	x	x
CN(C)c1ccc(/C=C/C(=O)c2cccc(Br)c2)cc1	109*	155*	94*	328*	-10	126*	125*	85*	83*
CC(=O)c1cccc(S(=O)(=O)N2CCCC(c3nc(-c4ccc(C)o4)no3)C2)c1 (stereo not given)	2	1	-1	3	-5	x	x	x	x
O=C(O)C1C2CCC(C2)C1C(=O)NCCc1cccc(Cl)c1 (stereo not given)	86*	0	1	76*	-7	88*	-1	73*	0
O=C(N[C@H](C(=O)N1CCC[C@H]1C(=O)NCCc1ccccc1Cl)C1CCCCC1)c1cccs1	x	x	x	x	x	x	4	x	11
OC1CCN(CC(O)C(F)(F)F)CC1 (stereo not given)	7	1	1	0	-1	x	x	x	x
O=C(CCS(=O)(=O)c1ccc2c(c1)NC(=O)CO2)NCCc1ccccc1	27	0	0	66*	-3	62*	-1	5	-1
O=C(Cn1c(C(F)(F)F)nc2ccccc21)OCC(=O)c1c[nH]c2ccccc12	41	3	4	13	-10	x	x	x	x
N#C/C(=C\c1ccc(N2CCOCC2)o1)C(=O)Nc1ccc(O)cc1	31	29*	20*	58*	-21	21	19*	22	28*
CCS(=O)(=O)N1Cc2ccccc2CC1C(=O)Nc1cccc(C)c1 (stereo not given)	-9	-1	-2	3	-11	x	x	x	x
CCN1CCN(c2ccc(NC(=O)c3cccc(OCc4ccccc4)c3)cc2)CC1	-1	4	6	18	-7	x	x	x	x
COc1cc2c(cc1OC)CN(C(=O)c1oc3ccccc3c1C)CC2	-4	0	-1	-3	0	x	x	x	x
Cc1ccc(S(=O)(=O)c2cc3c(=O)n4ccccc4nc3n(CCCN3CCOCC3)c2=N)cc1C	-13	0	0	-4	-2	x	x	x	x

Screening results (PubChem)
